Measurements published in the EternaBench riboswitch data.

System: MS2 coat protein
Assay: apparent Kd, MS2 coat protein; higher = weaker binding; RNA-MaP array; theophylline 2 mM where present
Procedure, shortened: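 Designs were transcribed by stalled E. coli RNA polymerase on Illumina sequencing-chip clusters. They were titrated with SNAP-549-labelled MS2 coat protein from 0.7 or 1.5 nM, doubling to 3 µM, in 100 mM Tris-HCl pH 7.5, 80 mM KCl, 4 mM MgCl2, BSA, DTT, yeast tRNA and Tween-20, without and then with constant ligand. The apparent Kd is the median of filtered per-cluster fits after normalisation of green signal to red-channel RNA signal and control-cluster median Fmax.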

[1] = designed as: ON switch for theophylline, no ligand
[2] = ligand present: theophylline, designed as: ON switch for theophylline
[3] = designed as: OFF switch for theophylline, no ligand
[4] = ligand present: theophylline, designed as: OFF switch for theophylline

Sequence	apparent Kd [1]	apparent Kd [2]	apparent Kd [3]	apparent Kd [4]
UCGUGUAUAACGGAUACCAGUGAGAAGGAUACAUGAGGAUCACCCAUGUGAGUUGAUGUACACCCUUGGCAGCUGUAUAUAUCUA	75.5 nM	49.6 nM	–	–
AUAUUAAAGAGUGAUACCAGACUACAUGAGGAUCACCCAUGUUACAUUUAAAUAUCAUUUGUCCCUUGGCAGCACAUUAAGUACA	–	–	17.4 nM	13.3 nM
CGCUACGUAACUGAUACCAGUGUACUGACAUGAGGAUCACCCAUGUUGGGUUUUGUUGUACACCCUUGGCAGCAGAAUCGUAGCG	–	–	70.3 nM	95.3 nM
AUAAGUAAGUUUUCGUGUUUUAUUACAGAUACCAGACUAUACGUUGUCCCUUGGCAGCUGGAUUACAUGAGGAUCACCCAUGUUG	–	–	24.5 nM	54.3 nM
GAUGAUAUUGCAGAUACCAGACACAUGAGGAUCACCCAUGUCGCUGAGUUGCUGGAUCGUGUCCCUUGGCAGCUGCGAUAUCAUC	–	–	19.5 nM	180 nM
UCGUGAGUUUCGGAUACCAGUGUUGUCGAUACAUGAGGAUCACCCAUGUUAGAGGAUGUACACCCUUGGCAGCCGGCUGUGGCGG	18.6 nM	11.3 nM	–	–
ACAUGAGGGAUGGAUACCAGCGACAUGAGGAUCACCCAUGUAUGAGGAUCAGCCAUGUUAUGCCCUUGGCAGCCACGAACAUCAG	–	–	26.6 nM	226 nM
ACAUGAGGAUCACCCAUGUUCCUCAUUGAUACCAGUGAAUUUAGACGCCCUUGGCAGCGAGUUUAAGAAGAAGAAGUUUUUUUUU	–	–	667 nM	895 nM
AUUAAUUGUCGUGAUACCAGACAUACAUGAGGAUCACCCAUGUUAAGUAACAUUUUUUAUGUCCCUUGGCAGCACUUUUUAAUUA	19.4 nM	11.5 nM	–	–
GACAUGAGGAUAGAUACCAGCGACAUGAGGAUCACAUGAGGAUCACCCAUGUGUAGUAUACGCCCUUGGCAGCUAACAUGAGGAU	108 nM	94 nM	–	–
UGACAUUGCUCAGAUACCAGACAUGAGGAUCACCCAUGUACCAAGGUAAAGAAAUAACGUGUCCCUUGGCAGCUGAGCAAUGUCU	–	–	10.1 nM	98.8 nM
UGUAACAUGAGGAUCACCCAUGUAAGUGAUACCAGAUAAGUAGUAGUCCCUUGGCAGCAUAUUGGGCAAGUGUAUAGUCUAUACG	49.8 nM	53.5 nM	–	–
CAAACAUGAGGAUCACCCAUGUAAUCAGAUACCAGUGACGAAAGUCACCCUUGGCAGCUGAGUACAUAUUGGCAGAGGUGUUUGA	–	–	67 nM	75 nM
CCUCAUGUGGUGCUGCACAUGAGAGGUGAUACCAGCAUCGAAAGAUGCCCUUGGCAGCACCAACAUGAGGAUCACCCAUGUAAUA	57.4 nM	135 nM	–	–
UCGCUCGCCGGAAGGCGAGCGAGUUGCGAUACCAGCCCGGAAACGGGCCCUUGGCAGCGCACAUGAGGAUCACCCAUGUCAUGUU	–	–	19.4 nM	26.2 nM
CAGAACAUGAGGAUCACCCAUGUCAGGGAUACCAGCUCAGACAUGGGCCCUUGGCAGCUCUGUGGCUGACGAAAGUCAGCAUCUG	60.8 nM	185 nM	–	–
GAUGAACUAUUUGAUACCAGACUACAUGAGGAUCACCCAUGUGAGUUUAUACUUCAGUCAGUCCCUUGGCAGCAAAUAGUUUAUC	–	–	44.9 nM	99.3 nM
AUGCACCUCGUCCAGGCAAUCUUUAGUGAUACCAGCUAACUCCUUGGCCCUUGGCAGCACAUGAGGAUCACCCAUGUGCGACAUC	–	–	11.9 nM	14 nM
ACAUGAAGAACAGCGGUGGGCGCGCUCGAUACCAGUACUUUGAUAUACCCUUGGCAGCGACAUGAGGAUCACCCAUGUGAGAUGA	–	–	18.7 nM	27.2 nM
UGACAUUGCUCAGAUACCAGACAUGAGGAUCACCCAUGUGCCAACGUACAAAUAAUAAAUGUCCCUUGGCAGCUGAGCAAUGUCU	–	–	11.4 nM	35 nM

Sequence	apparent Kd [1]	apparent Kd [2]	apparent Kd [3]	apparent Kd [4]
UACAGUACAACAGAUACCAGACAGUACUCUAGAUUGCAACAUGAGGAUCACCCAUGUAUAGUCCCUUGGCAGCUGUAAUGGGUGA	180 nM	441 nM	–	–
AUAACAUGAGGAUCACCCAUGUUGAGUGAUACCAGACUAUGUAAUGUCCCUUGGCAGCACAAGUAAAGUUAUAAAUAAUGAUAGA	57.2 nM	25.1 nM	–	–
GGCUAGUGCAUCGAUACCAGCUACAUGAGGAUCACCCAUGUAGGAAGGGUGGUACUCGAUAGCCCUUGGCAGCGAACACCUCCGG	–	–	16.1 nM	31.4 nM
GGAAUUAAGACUGAUACCAGUCAAGAUAAUCAUAAGAAUAAACAUGAGGAUCACCCAUGUGACCCUUGGCAGCAGACUAAUACCG	31 nM	29.6 nM	–	–
ACGAACUGUAGUGAUACCAGACGUACAUGAGGAUCACCCAUGUUGUAAACAUGGUGAAUAGUCCCUUGGCAGCACAGUUAGUUCG	–	–	182 nM	738 nM
AUCGUACCUGGUGAUACCAGCAAUUGCUCGUGACAUGAGGAUCACCCAUGUGGCCAGUGAUGCCCUUGGCAGCAUGGUCGGUGCA	164 nM	89.3 nM	–	–
ACGUCUCGUUUACUCGUGGGUUAGCUCGAUACCAGUAUUCAAACUUACCCUUGGCAGCGACAUGAGGAUCACCCAUGUGCGAAGA	–	–	16.4 nM	54.9 nM
UCGACAGUGAACGAUACCAGCGUCACGUGGCCGGUGGUCACAUGAGGAUCACCCAUGUAACGCCCUUGGCAGCGUGCACGUAUCC	–	–	26.1 nM	184 nM
ACGUCCAGGUUAAUCGUGGACAUGGUCGAUACCAGUAUUUUAAUCUACCCUUGGCAGCGACAUGAGGAUCACCCAUGUGCGAUGA	–	–	12.5 nM	23.4 nM
UCCUUAGAUACUGAUACCAGACUACAGUAAACAUGAGGAUCACCCAUGUUUGAUCACUAAGUCCCUUGGCAGCAGGUACAUGGGA	11.3 nM	9.08 nM	–	–
GAUGAUAUUGCAGAUACCAGACACAUGAGGAUCACCCAUGUCGUUGGGUCGCUGGGUCGUGUCCCUUGGCAGCUGCGAUAUCAUC	–	–	30.7 nM	263 nM
UUUUAACAUGAGGAUCACCCAUGUAAUGAUACCAGAGACGAAAGUCUCCCUUGGCAGCAUAAUCAUUACAUGAGAUGGAAACAUC	30.6 nM	116 nM	–	–
UGUAUGUGAUCUGAUACCAGUCCCUUGGCAGCAACAUGAGGAUCACCCAUGUAGAUACCAGACCCUUGGCAGCAGAUCGCAUACU	9.06 nM	8.27 nM	–	–
AUUAUCAUGGUCAUAUAUAUUUCGUCAGAUACCAGACUAGAUAUAGUCCCUUGGCAGCUGUUACAUGAGGAUCACCCAUGUUAUA	–	–	116 nM	–
AGUACUCGAACGGAUACCAGCCGGACAUGAGGAUCACCCAUGUCCUACCAUGGUUCGGUUGGCCCUUGGCAGCCGUUCGUGUACA	225 nM	20.2 nM	–	–
CGACUACAGCGUGAUACCAGUGACAGAUACCAGUCUAGACAUGAGGAUCACCCAUGUACGCGCCCUUGGCAGCACACUAGAUCGA	89.4 nM	49.9 nM	–	–
AGGCAGUAGGUGAUCCACUGCCAAGGUGAUACCAGCAUCGAAAGAUGCCCUUGGCAGCACCAACAUGAGGAUCACCCAUGUAAUA	108 nM	663 nM	–	–
ACGUCCCGUUUACUCGUGGGUUAGGUCGAUACCAGUAUUCAAACUUACCCUUGGCAGCGACAUGAGGAUCACCCAUGUGCGAAGA	–	–	17.6 nM	99.5 nM
ACACAUGAGGAUCACCCAUGUUCAAUAGAUACCAGUGAUACGGUGCACCCUUGGCAGCUGUUGCUGAGUGAUGGUUCCCUCGGUA	41.3 nM	65.4 nM	–	–
CGGCCCUCACAUGAGGAUCACCCAUGUGAUACCAGCCUGGAAACAGGCCCUUGGCAGCACAGGUCAUCAAAAGAUGACCAAGCCG	–	–	12.5 nM	63.9 nM
